ChEMBL document CHEMBL1649289, “Paradoxical growth of Candida dubliniensis does not preclude in vivo response to echinocandin therapy” (2009)
Converted amounts (≈) assume the structure as drawn.

Columns and labels:
Type in all cases: functional
Candida dubliniensis [1] = assay: Antifungal activity against Candida dubliniensis FMR 10032 infected in OF1 mouse assessed as fungal count in kidney at 1 mg/kg/day, iv […]
How it was run: (§1)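 Immunocompetent male OF1 mice, 10 per group, were challenged i.v. with 1.5 × 10^7 CFU. Drug was given i.v. once daily at 1 or 10 mg/kg for 3 days, starting 24 h post-challenge; controls were untreated. Mice were killed 1 day after the last dose. Kidneys and spleen were homogenized in saline, serial 10-fold dilutions were plated on Sabouraud agar at 35°C for 3 days, and mean log10 CFU was reported.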

Candida dubliniensis [2] = assay: Antifungal activity against Candida dubliniensis FMR 10034 infected in OF1 mouse assessed as fungal count in kidney at 10 mg/kg/day, iv […]; how it was run: as §1
Candida dubliniensis [3] = assay: Antifungal activity against Candida dubliniensis 10035 after 24 hrs; conditions: Candida dubliniensis, 10035, 24 h
How it was run: (§2)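 CLSI M27-A3 broth microdilution. Yeast inoculum was adjusted with a hemocytometer. MIC was read at 24 h or 48 h as the lowest concentration giving 50% growth inhibition.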

Candida dubliniensis [4] = assay: Antifungal activity against Candida dubliniensis FMR 10034 infected in OF1 mouse assessed as fungal count in spleen at 10 mg/kg/day, iv […]; how it was run: as §1
Candida dubliniensis [5] = assay: Antifungal activity against Candida dubliniensis 10032 after 48 hrs; conditions: Candida dubliniensis, 10032, 48 h; how it was run: as §2
Candida dubliniensis [6] = assay: Antifungal activity against Candida dubliniensis 9456 after 48 hrs; conditions: Candida dubliniensis, 9456, 48 h; how it was run: as §2
Candida dubliniensis [7] = assay: Antifungal activity against Candida dubliniensis FMR 10034 infected in immunosuppressed OF1 mouse assessed as fungal count in spleen at 1 mg/kg/day, iv […]
How it was run: (§3)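 Male OF1 mice, 10 per group, were immunosuppressed on infection day with cyclophosphamide 200 mg/kg i.p. plus 5-fluorouracil 150 mg/kg i.v., then challenged i.v. with 1.5 × 10^5 CFU. Drug was given at 1 mg/kg i.v. once daily for 5 days, starting 24 h after challenge. One day after treatment ended, kidney and spleen homogenates were plated in 10-fold dilutions on Sabouraud agar (35°C, 3 days) and mean log10 CFU was reported.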

Candida dubliniensis [8] = assay: Antifungal activity against Candida dubliniensis 10035 after 48 hrs; conditions: Candida dubliniensis, 10035, 48 h; how it was run: as §2
Candida dubliniensis [9] = assay: Antifungal activity against Candida dubliniensis 10033 after 48 hrs; conditions: Candida dubliniensis, 10033, 48 h; how it was run: as §2
Candida dubliniensis [10] = assay: Antifungal activity against Candida dubliniensis 10034 by hemocytometry
How it was run: (§4)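 Minimal fungicidal concentration from the broth dilution test, defined as the lowest drug level giving ≥99.9% reduction in CFU/ml. Inocula were adjusted by hemocytometer.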

Candida dubliniensis [11] = assay: Antifungal activity against Candida dubliniensis 10031 assessed as compound concentration at which paradoxical growth of observed after 24 hrs
How it was run: (§5)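 In the same broth dilution (CLSI M27-A3) tests, read at 24 or 48 h, this is the range of drug concentrations over which paradoxical growth appeared. It was not set when growth occurred across the whole tested range (trailing).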

Candida dubliniensis [12] = assay: Antifungal activity against Candida dubliniensis FMR 10032 infected in immunosuppressed OF1 mouse assessed as fungal count in kidney at 1 mg/kg/day, iv […]; how it was run: as §3
Candida dubliniensis [13] = assay: Antifungal activity against Candida dubliniensis FMR 10032 infected in immunosuppressed OF1 mouse assessed as fungal count in spleen at 1 mg/kg/day, iv […]; how it was run: as §3
Candida dubliniensis [14] = assay: Antifungal activity against Candida dubliniensis 10031 after 24 hrs; conditions: Candida dubliniensis, 10031, 24 h; how it was run: as §2
Candida dubliniensis [15] = assay: Antifungal activity against Candida dubliniensis 10034 assessed as compound concentration at which paradoxical growth of observed after 48 hrs; how it was run: as §5
Candida dubliniensis [16] = assay: Antifungal activity against Candida dubliniensis FMR 10032 infected in OF1 mouse assessed as fungal count in spleen at 10 mg/kg/day, iv […]; how it was run: as §1
Candida dubliniensis [17] = assay: Antifungal activity against Candida dubliniensis FMR 10032 infected in OF1 mouse assessed as fungal count in spleen at 1 mg/kg/day, iv […]; how it was run: as §1
Candida dubliniensis [18] = assay: Antifungal activity against Candida dubliniensis 10033 assessed as compound concentration at which paradoxical growth of observed after 24 hrs; how it was run: as §5
Candida dubliniensis [19] = assay: Antifungal activity against Candida dubliniensis 10033 by hemocytometry; how it was run: as §4
Candida dubliniensis [20] = assay: Antifungal activity against Candida dubliniensis FMR 10034 infected in OF1 mouse assessed as fungal count in spleen at 1 mg/kg/day, iv […]; how it was run: as §1
Candida dubliniensis [21] = assay: Antifungal activity against Candida dubliniensis 10031 after 48 hrs; conditions: Candida dubliniensis, 10031, 48 h; how it was run: as §2
Candida dubliniensis [22] = assay: Antifungal activity against Candida dubliniensis 9456 after 24 hrs; conditions: Candida dubliniensis, 9456, 24 h; how it was run: as §2
Candida dubliniensis [23] = assay: Antifungal activity against Candida dubliniensis 10034 after 24 hrs; conditions: Candida dubliniensis, 10034, 24 h; how it was run: as §2
Candida dubliniensis [24] = assay: Antifungal activity against Candida dubliniensis 9456 assessed as compound concentration at which paradoxical growth of observed after 24 hrs; how it was run: as §5
Candida dubliniensis [25] = assay: Antifungal activity against Candida dubliniensis 10031 by hemocytometry; how it was run: as §4
Candida dubliniensis [26] = assay: Antifungal activity against Candida dubliniensis 10034 after 48 hrs; conditions: Candida dubliniensis, 10034, 48 h; how it was run: as §2
Candida dubliniensis [27] = assay: Antifungal activity against Candida dubliniensis FMR 10034 infected in OF1 mouse assessed as fungal count in kidney at 1 mg/kg/day, iv […]; how it was run: as §1
Candida dubliniensis [28] = assay: Antifungal activity against Candida dubliniensis 10033 assessed as compound concentration at which paradoxical growth of observed after 48 hrs
How it was run: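 Broth dilution susceptibility testing of yeasts per CLSI reference method M27-A3, with inocula adjusted by hemocytometer count. Wells were read at 24 and 48 h. The paradoxical growth range is the span of drug concentrations (μg/ml) over which growth reappeared above the inhibitory concentration. Where growth occurred across the entire concentration range (trailing), no range was determined.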

Candida dubliniensis [29] = assay: Antifungal activity against Candida dubliniensis 9453 after 24 hrs; conditions: Candida dubliniensis, 9453, 24 h; how it was run: as §2
Candida dubliniensis [30] = assay: Antifungal activity against Candida dubliniensis 9453 assessed as compound concentration at which paradoxical growth of observed after 24 hrs; how it was run: as §5
Candida dubliniensis [31] = assay: Antifungal activity against Candida dubliniensis 9453 by hemocytometry; how it was run: as §4
Candida dubliniensis [32] = assay: Antifungal activity against Candida dubliniensis 9453 after 48 hrs; conditions: Candida dubliniensis, 9453, 48 h; how it was run: as §2
Candida dubliniensis [33] = assay: Antifungal activity against Candida dubliniensis FMR 10034 infected in immunosuppressed OF1 mouse assessed as fungal count in kidney at 1 mg/kg/day, iv […]; how it was run: as §3
Candida dubliniensis [34] = assay: Antifungal activity against Candida dubliniensis FMR 10032 infected in OF1 mouse assessed as fungal count in kidney at 10 mg/kg/day, iv […]; how it was run: as §1
Candida dubliniensis [35] = assay: Antifungal activity against Candida dubliniensis 10032 after 24 hrs; conditions: Candida dubliniensis, 10032, 24 h; how it was run: as §2
Candida dubliniensis [36] = assay: Antifungal activity against Candida dubliniensis 10034 assessed as compound concentration at which paradoxical growth of observed after 24 hrs; how it was run: as §5
Candida dubliniensis [37] = assay: Antifungal activity against Candida dubliniensis 10035 assessed as compound concentration at which paradoxical growth of observed after 48 hrs; how it was run: as §5
Candida dubliniensis [38] = assay: Antifungal activity against Candida dubliniensis 10035 by hemocytometry; how it was run: as §4
Candida dubliniensis [39] = assay: Antifungal activity against Candida dubliniensis 10032 by hemocytometry; how it was run: as §4
Candida dubliniensis [40] = assay: Antifungal activity against Candida dubliniensis 9456 by hemocytometry; how it was run: as §4
Candida dubliniensis [41] = assay: Antifungal activity against Candida dubliniensis 10033 after 24 hrs; conditions: Candida dubliniensis, 10033, 24 h; how it was run: as §2

MIC50 (Candida dubliniensis [3]): 0.06 µg/mL (≈ 0.0549 µM) | MIC50 (Candida dubliniensis [5]): 0.06 µg/mL (≈ 0.0549 µM) | MIC50 (Candida dubliniensis [6]): 0.25 µg/mL (≈ 0.229 µM) | MIC50 (Candida dubliniensis [8]): 0.06 µg/mL (≈ 0.0549 µM) | MIC50 (Candida dubliniensis [9]): 0.25 µg/mL (≈ 0.229 µM) | MIC50 (Candida dubliniensis [14]): 0.125 µg/mL (≈ 0.114 µM) | MIC50 (Candida dubliniensis [21]): 0.25 µg/mL (≈ 0.229 µM) | MIC50 (Candida dubliniensis [22]): 0.25 µg/mL (≈ 0.229 µM) | MIC50 (Candida dubliniensis [23]): 0.125 µg/mL (≈ 0.114 µM) | MIC50 (Candida dubliniensis [26]): 0.25 µg/mL (≈ 0.229 µM) | MIC50 (Candida dubliniensis [29]): 0.25 µg/mL (≈ 0.229 µM) | MIC50 (Candida dubliniensis [32]): 0.25 µg/mL (≈ 0.229 µM) | MIC50 (Candida dubliniensis [35]): 0.06 µg/mL (≈ 0.0549 µM) | MIC50 (Candida dubliniensis [41]): 0.25 µg/mL (≈ 0.229 µM)
SMILES: CC[C@H](C)C[C@H](C)CCCCCCCCC(=O)N[C@H]1C[C@@H](O)[C@@H](NCCN)NC(=O)[C@@H]2[C@@H](O)CCN2C(=O)[C@H]([C@H](O)CCN)NC(=O)[C@H]([C@H](O)[C@@H](O)c2ccc(O)cc2)NC(=O)[C@@H]2C[C@@H](O)CN2C(=O)[C@H]([C@@H](C)O)NC1=O [CASPOFUNGIN]
log10cfu (Candida dubliniensis [1]): 3.41 | log10cfu (Candida dubliniensis [2]): 4.09 | log10cfu (Candida dubliniensis [4]): 3.89 | log10cfu (Candida dubliniensis [7]): 2.08 | MFC (Candida dubliniensis [10]): > 16 µg/mL | Activity (Candida dubliniensis [11]): 8 µg/mL | log10cfu (Candida dubliniensis [12]): 1.77 | log10cfu (Candida dubliniensis [13]): 1.26 | Activity (Candida dubliniensis [15]): 1 µg/mL | log10cfu (Candida dubliniensis [16]): 3.38 | log10cfu (Candida dubliniensis [17]): 3.56 | Activity (Candida dubliniensis [18]): 8 µg/mL | MFC (Candida dubliniensis [19]): > 16 µg/mL | log10cfu (Candida dubliniensis [20]): 4.21 | Activity (Candida dubliniensis [24]): 8 µg/mL | MFC (Candida dubliniensis [25]): > 16 µg/mL | log10cfu (Candida dubliniensis [27]): 4.5 | Activity (Candida dubliniensis [28]): 2 µg/mL | Activity (Candida dubliniensis [30]): 8 µg/mL | MFC (Candida dubliniensis [31]): > 16 µg/mL | log10cfu (Candida dubliniensis [33]): 3.39 | log10cfu (Candida dubliniensis [34]): 3.08 | Activity (Candida dubliniensis [36]): 16 µg/mL | Activity (Candida dubliniensis [37]): 8 µg/mL | MFC (Candida dubliniensis [38]): 0.5 µg/mL (≈ 0.457 µM) | MFC (Candida dubliniensis [39]): 4 µg/mL (≈ 3.66 µM) | MFC (Candida dubliniensis [40]): > 16 µg/mL
